Test results published in ChEMBL document CHEMBL1155447 (J Med Chem, 2010).

Tests used:
[1] = molecular target: T1, Aromatase (Homo sapiens, UniProt P11511)
T1 sequence (P11511 whole entry): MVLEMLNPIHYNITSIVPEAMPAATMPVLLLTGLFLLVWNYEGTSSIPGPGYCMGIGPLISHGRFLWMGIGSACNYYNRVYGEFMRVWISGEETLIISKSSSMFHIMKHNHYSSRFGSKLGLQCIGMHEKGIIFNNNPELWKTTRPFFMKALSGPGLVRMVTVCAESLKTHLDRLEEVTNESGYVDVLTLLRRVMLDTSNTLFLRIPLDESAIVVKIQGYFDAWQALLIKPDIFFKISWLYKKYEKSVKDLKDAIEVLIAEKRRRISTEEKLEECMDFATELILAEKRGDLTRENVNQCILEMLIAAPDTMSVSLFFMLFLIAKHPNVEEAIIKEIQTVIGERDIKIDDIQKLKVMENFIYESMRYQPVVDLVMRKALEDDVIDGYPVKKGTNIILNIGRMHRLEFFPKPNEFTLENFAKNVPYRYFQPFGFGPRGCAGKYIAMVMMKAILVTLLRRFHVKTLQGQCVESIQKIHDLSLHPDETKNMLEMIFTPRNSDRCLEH

[2] = molecular target: T2, Steroid 17-alpha-hydroxylase/17,20 lyase (Homo sapiens, UniProt P05093); experiment: Inhibition of human CYP17 expressed in Escherichia coli at 2.5 uM
T2 sequence (P05093 whole entry): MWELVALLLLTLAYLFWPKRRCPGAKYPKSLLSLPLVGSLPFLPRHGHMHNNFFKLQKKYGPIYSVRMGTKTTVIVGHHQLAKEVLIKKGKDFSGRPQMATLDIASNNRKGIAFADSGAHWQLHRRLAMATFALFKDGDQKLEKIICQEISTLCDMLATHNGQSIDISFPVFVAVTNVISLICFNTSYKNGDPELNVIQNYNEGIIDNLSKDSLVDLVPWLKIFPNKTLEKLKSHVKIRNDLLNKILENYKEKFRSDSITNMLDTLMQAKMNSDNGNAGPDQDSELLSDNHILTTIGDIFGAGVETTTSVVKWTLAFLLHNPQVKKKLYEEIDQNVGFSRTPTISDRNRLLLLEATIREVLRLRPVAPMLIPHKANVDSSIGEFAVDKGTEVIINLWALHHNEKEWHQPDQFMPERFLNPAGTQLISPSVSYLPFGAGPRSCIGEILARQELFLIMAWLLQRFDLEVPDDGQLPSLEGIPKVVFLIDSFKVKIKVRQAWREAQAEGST

[3] = molecular target: T2, Steroid 17-alpha-hydroxylase/17,20 lyase; experiment: Inhibition of human CYP17 expressed in Escherichia coli
[4] = molecular target: T1, Aromatase; experiment: Inhibition of aromatase from human placental microsomes at 10 uM
Outline: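 Human placental microsomes were incubated with 1β[3H]androstenedione (500 nM) as substrate. Aromatization was quantified by measuring the tritiated water formed, and results are reported as % inhibition at 10 μM test concentration. Fadrozole served as the positive control.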

SMILES	IC50 [1]	inhibition at 2.5 µM [2]	IC50 [3]	inhibition at 10 µM [4]
O=c1c2ccccc2oc2ccc(Cn3ccnc3)cc12	7900 nM	11%	–	–
O=c1c2ccccc2oc2cccc(Cn3ccnc3)c12	150 nM	–	880 nM	–
O=c1c2ccccc2oc2c(Cn3ccnc3)c([N+](=O)[O-])ccc12	1900 nM	9%	–	–
CC(=O)N1CCN(c2ccc(OCC3COC(Cn4ccnc4)(c4ccc(Cl)cc4Cl)O3)cc2)CC1 (stereo not given) [KETOCONAZOLE]	–	–	–	17.7%
c1ccc(Oc2ccccc2Cn2ccnc2)cc1	389 nM	8%	–	–
O=c1c2cccnc2oc2c(Cn3ccnc3)ccc([N+](=O)[O-])c12	101 nM	–	–	–

The remaining compounds from weak to strong by IC50 [1], led by results:

IC50 [1]	inhibition at 2.5 µM [2]	IC50 [3]	SMILES	inhibition at 10 µM [4]
53 nM	–	–	O=c1c2ccccc2oc2c(Cn3ccnc3)cc([N+](=O)[O-])cc12	–
17 nM	17%	–	O=c1c2ccccc2oc2c(Cn3ccnc3)cccc12	–
16.5 nM	5%	–	O=c1c2ccccc2sc2c(Cn3ccnc3)ccc([N+](=O)[O-])c12	–
11.4 nM	–	–	O=[N+]([O-])c1ccc(Cn2ccnc2)c(Oc2ccccc2)c1	–
5.59 nM	17%	–	O=[N+]([O-])c1ccc(Cn2ccnc2)c(Sc2ccccc2)c1	–
3.98 nM	28%	–	O=c1c2ccccc2sc2c(Cn3ccnc3)cccc12	–
